From PubChem BioAssay
HTR2A ag: mouse HTR2A agonism via beta-arrestin recruitment; 0.66% of 360,000 active; P35363; AID 624169; CHO-K1 mHTR2A beta-arrestin complementation, luminescence; percent of 30 µM serotonin response; activation, % at 7.6 µM;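 active means activation above a run cutoff, the mean activation of all tested compounds plus 3 SD, cut at about 14% in these data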;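 further: 0% = plate median of compound wells and 100% = 30 µM serotonin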
MC4R ag barr: agonists of human melanocortin 4 receptor (MC4R) beta-arrestin. P32245. activation, % at 8.9 µM. 0.98% of 360,000 active. U2OS MC4R beta-arrestin complementation, luminescence; percent of melanotan II response, DMSO zero. AID 540308;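 active means activation above a per-plate cutoff, the mean activation of sample wells on that plate plus 3 SD, cut at about 8% in these data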
MC4R antagonist: antagonists of human melanocortin 4 receptor (MC4R) | P32245 | MC4R-expressing cells, MTII-stimulated cAMP, LANCE TR-FRET | inhibition, % at 6.5 µM | 0.48% of 360,000 active | AID 540295;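 active means inhibition above its plate's cutoff, the mean of tested wells on that plate plus 3 SD, cut at about 29% in these data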;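 further: 0% = Melanotan II alone and 100% = Melanotan II plus saturating MCL0020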
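System: U2OS cells stably expressing human melanocortin 4 receptor (MC4R). Reagent: Melanotan II challenge after compound preincubation. Doses: 6.5 µM. Times: 30-min compound, 1-h challenge, 1-h detection, room temperature. Measured by: TR-FRET with Eu-cAMP and labeled anti-cAMP, 671 nm. Replicates: singlicate.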
FXN GAA850 act: activators of GAA850 frataxin (FXN) promoter; HEK293 lucGAA850 FXN promoter luciferase reporter, 24 h; percent of 10 µM SAHA response; activation, % at 6 µM; 0.56% of 360,000 active;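 active means activation above the average of all compounds screened plus 3 SD, cutoff fixed separately per campaign, cut at about 7.5% in these data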;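 further: 0% = DMSO wells and 100% = 10 µM SAHA wells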
AHR activator: activators of human aryl hydrocarbon receptor. P35869. AHR-responsive luciferase reporter cells, luminescence. activation, % at 5 µM. 2.5% of 320,000 active. AID 2796; in the data active means activation above about 47%;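 further: 0% = vehicle wells and 100% = reference agonist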
AHR act cf: human AHR activation, confirmation; activation, % at 9 µM; human cells, AHR-responsive luciferase reporter, luminescence; shares compounds with AHR activator; 87% of 2,300 active; in the data active means activation above about 49%;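 further: HepG2 hepatoma cells carrying a DRE-driven firefly luciferase reporter; 0% = vehicle wells and 100% = reference agonist wells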
PXR counter: activates human PXR in AHR activator counter-screen; cell-based PXR reporter, luciferase luminescence; 88% of 2,300 active; activation, % at 11.6 µM; shares compounds with AHR activator; in the data active means activation above about 11%;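 further: human hepatoma DPX-2 cells expressing full-length human PXR; 0% = DMSO and 100% = reference agonist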
Target sequence (O75469 whole entry, looked up): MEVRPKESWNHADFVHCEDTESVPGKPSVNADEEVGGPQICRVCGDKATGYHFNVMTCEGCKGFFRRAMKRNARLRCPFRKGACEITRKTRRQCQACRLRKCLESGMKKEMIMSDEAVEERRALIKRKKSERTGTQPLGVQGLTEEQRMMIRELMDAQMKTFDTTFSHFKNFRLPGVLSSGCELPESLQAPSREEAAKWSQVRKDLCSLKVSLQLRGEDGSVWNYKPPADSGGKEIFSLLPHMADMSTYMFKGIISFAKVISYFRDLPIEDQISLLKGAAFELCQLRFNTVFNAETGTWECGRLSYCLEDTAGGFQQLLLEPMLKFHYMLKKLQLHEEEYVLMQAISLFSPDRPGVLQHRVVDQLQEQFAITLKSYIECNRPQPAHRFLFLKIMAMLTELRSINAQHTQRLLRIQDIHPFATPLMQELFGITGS
The depositor's hits bear a star; . = no result shown. Shown are actives, neighbours in structure and some others; about 4.7% of the full set was active somewhere.

SMILES | HTR2A ag | MC4R ag barr | MC4R antagonist | FXN GAA850 act | AHR activator | AHR act cf | PXR counter
CN1N=C2c3ccccc3CCC2C1c1ccc(C(F)(F)F)cc1 (stereo not given) | . | . | . | . | 21 | . | .
N#CCCCc1cc2ccccc2cn1 | 2 | 0 | 1 | 0 | 0 | . | .
Cc1cccc(C(=O)Nc2ccnc(-c3ccncc3)n2)c1 | 3 | 0 | -5 | 1 | 99* | 48* | 3
Cc1cc(C)n2nc(-c3ccc(Cl)cc3)cc2n1 | 2 | 0 | -5 | 4 | 98* | 120* | 27*
C=CCc1cccc(/C=N/NC(=O)CNc2ccccc2)c1O | -8 | 4 | 4 | -3 | 90* | 69* | 47*
COc1cc2c(cc1OC)CN(C(=O)c1sccc1C)CC2 | -1 | 1 | 24 | 0 | 0 | . | .
Oc1ccc(-c2csc(Nc3ccccn3)n2)c(O)c1 | 2 | 1 | 2 | 5 | 169* | 103* | 15*
COc1ccccc1-c1nnc(-c2ccc(C)cc2)o1 | -3 | -1 | -2 | 3 | 81* | 123* | 39*
CCn1nnnc1SCC(=O)Nc1nc2ccccc2s1 | -9 | 2 | 11 | 2 | 86* | 61* | 42*
CC1(C)Oc2ccc3ccc(=O)oc3c2/C(=C/NC2CCCCC2)C1=O | 5 | 0 | -5 | 0 | 0 | . | .
O=C(NC1CCCCC1)c1cccc(NC(=O)c2ccccc2Cl)c1 | -7 | -1 | -1 | 0 | . | . | .
Nc1cc2c3c(cccc3c1)C(=O)N(CCN1CCCC1)C2=O | 0 | -1 | -27 | 2 | 142* | 201* | .
N/C(=N\c1nc2ccccc2o1)NC(=O)c1ccccc1Br | -1 | 1 | 15 | 3 | 95* | 43 | 28*
Cc1cc(Br)ccc1NC(=O)CN(C)C(=O)C1CCN(C(=O)c2ccc(Cl)cc2)CC1 | 5 | -1 | 10 | -1 | . | . | .
CC1(C(=O)NS(=O)(=O)C2CC2)CCCN(C(=O)c2c(F)cccc2F)C1 (stereo not given) | -3 | -2 | 8 | -4 | . | . | .
COc1cc2cc(CCCOC(=O)c3ccc(C#N)cc3)oc(=O)c2cc1OC | 8 | -1 | -1 | 1 | -2 | . | .
NNc1nc(-c2ccccc2)cs1 | 5 | 3 | -9 | 2 | 80* | 82* | 27*
N/C(=N\OC(=O)c1ccc(Br)o1)c1ccccn1 | -4 | -1 | -7 | 4 | 79* | 29 | 22*
O=C(Nc1ccc(F)c(Cl)c1)c1cncs1 | 1 | -1 | -3 | 4 | 101* | 95* | 26*
Cc1cccc2nc(C(=O)Nc3cc(Cl)ccc3-n3cncn3)cn12 | -6 | -4 | 3 | 5 | 88* | 88* | 30*
Clc1ccc(C2=NN=C3COc4ccccc4N3C2)cc1 | -5 | -1 | 20 | 1 | 88* | 118* | 24*
Brc1cccc(-c2nnc(SCc3nc4ccccc4[nH]3)o2)c1 | -5 | -3 | -2 | 0 | 92* | 42 | 29*
Cn1cnc2c(=O)sc3ccccc3c21 | 2 | -2 | 5 | -1 | 2 | . | .
CC1=C(C(=O)O)N2C(=O)C(NC(=O)c3ccc(F)cc3)C2SC1 (stereo not given) | 2 | -2 | 0 | 0 | 3 | . | .
COc1ccc(-c2[nH]c(-c3ccc(C(=O)O)cc3)nc2-c2ccccc2)cc1 | 3 | -1 | 11 | -2 | -1 | . | .
SMILES | HTR2A ag | MC4R ag barr | MC4R antagonist | FXN GAA850 act | AHR activator | AHR act cf | PXR counter
CCc1c(C)nc2cc(-c3ccc(Cl)cc3)[nH]n2c1=O | 0 | -1 | 20 | 3 | 113* | 95* | 22*
CC1C(c2ccccc2)=Nn2c(=O)n(-c3ccccc3)c(=O)n21 (stereo not given) | 9 | -2 | 1 | -1 | . | . | .
Cc1nn2c(-c3ccc(F)cc3)ccnc2c1Br | -9 | -1 | 2 | 4 | 82* | 109* | 25*
O=C1NC(=Nc2ccccc2)S/C1=C/c1cccs1 | 3 | -3 | 7 | 5 | 116* | 120* | 32*
COc1ccccc1-c1noc(-c2cccs2)n1 | -1 | 1 | 11 | 3 | 86* | 144* | 17*
CCOC(=O)N/N=C/c1cn(Cc2ccc(F)cc2)c2ccccc12 | -10 | 4 | 1 | 1 | 24 | . | .
O=C(COC(=O)c1ccc(S(=O)(=O)N2CCOCC2)cc1)NCc1ccco1 | 5 | -1 | 6 | 1 | . | . | .
CN(C)C(CNC(=O)C1CC(=O)N(c2cccc(C(F)(F)F)c2)C1)c1ccccc1 (stereo not given) | -5 | 1 | -2 | 2 | . | . | .
O=C(NCc1cccnc1)c1[nH]c(C(F)(F)F)nc1-c1ccccc1 | -3 | . | . | . | . | . | .
C=CC[C@]12C=C(OC)C(=O)C=C1O[C@@H](c1ccc3c(c1)OCO3)[C@H]2C | -2 | 1 | 3 | 3 | 11 | . | .
COc1ccccc1OCc1nc(C#N)c(N2CC(C)CC(C)C2)o1 (stereo not given) | -3 | -1 | 8 | -1 | 91* | 86* | 86*
Cc1cc(C)c(C#N)c(Oc2ccccc2)n1 | 3 | -1 | 15 | -1 | -1 | . | .
CCc1nc(NCCCn2ccnc2)c2oc3ccccc3c2n1 | -2 | 2 | -1 | 1 | 109* | 114* | 41*
CCc1cc2c(Sc3nc4ccccc4s3)ncnc2s1 | 5 | 0 | 2 | -15 | 32 | . | .
CCc1nc2ccc(C(=O)N(CC)CCN(C)C)cn2c1N(CC)CCOC | -5 | 2 | 14 | -2 | . | . | .
CCSc1ncc(/C=N/Nc2ccccc2)n1C | -5 | 0 | 1 | 5 | 89* | 145* | 49*
Cc1cccc(-c2nc3ccccc3c(=O)n2NC(=O)c2cccs2)c1 | 3 | 1 | -1 | -1 | 9 | . | .
CN(C)C(/C=C/Nc1ccc(C#N)cc1)=C(C#N)C#N | -2 | -1 | 7 | -1 | 109* | 102* | 25*
Cn1ccs/c1=N\C(=O)Nc1cccc(C(F)(F)F)c1 | 5 | 1 | 2 | 2 | 106* | 111* | 60*
Cn1cc(CNCc2cn[nH]c2-c2ccc(F)cc2)c(-c2ccc3c(c2)OCCO3)n1 | 5 | -2 | 0 | 1 | 13 | . | .
Cc1cc(Br)ccc1NC(=O)c1sc2ncnc(N3CCN(c4ccccn4)CC3)c2c1C | 5 | -1 | -14 | -1 | 80* | 91* | 19*
Clc1cccc(/C=N\Nc2nccs2)c1 | 4 | 1 | 13 | 4 | 117* | 122* | 37*
O=C(Nc1nc2c(Cl)cccc2s1)c1ccc(Br)o1 | 1 | 0 | 14 | 0 | 102* | 105* | 67*
